The source made the active and inactive calls.
Tests used:
[1] = Cytotoxicity against human MT4 cells after 96 hrs by MTT assay; assay type: cell-based; conditions: MT4 cells
Summary of the method: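 Exponentially growing MT-4 cells at 1 × 10^5 cells/mL in RPMI-1640 with 10% FCS, exposed to serial compound dilutions at 37 °C, 5% CO2. Viability by MTT after 96 h; CC50 is the concentration reducing viability of mock-infected cells by 50%.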

[2] = Inhibition of Bovine viral diarrhea virus NADL NS5B Cdelta24 RNA dependent RNA polymerase expressed in Escherichia coli after 30 mins by fluorescence assay; set-up: species or system Bovine viral diarrhea virus 1-NADL
Summary of the method: (§1)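 N-His-tagged NS5B from E. coli Rosetta2(DE3)pLysS (BVDV C-terminal Δ24; HCV1b Δ21), Ni-NTA purified, 500–600 ng per 20 µL reaction. Template 10 µg/mL poly(rC), primer 0.1 µg/mL oligo(rG)12, substrate 80 µM GTP; 20 mM Tris pH 7.0, 0.5 mM MnCl2 or 5 mM MgCl2, 5% DMSO. Enzyme pre-incubated with drug 30 min at room temperature.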

Hepatitis C virus [3] = assay: Inhibition of HCV 1b NS5B Cdelta21 RNA dependent RNA polymerase expressed in Escherichia coli after 30 mins by fluorescence assay; assay type: functional, Hepatitis C virus subtype 1b; conditions: 0.5 h; summary of the method: as §1
[4] = Cytotoxicity against MDBK cells after 48 to 96 hrs by MTT assay; assay type: cell-based, Bos taurus; conditions: cattle, MDBK cells
Summary of the method: (§2)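 Cell seeding: MDBK at 6 × 10^5 cells/mL in MEM-E with 10% horse serum and 1 mM Na pyruvate; BHK at 1 × 10^6 cells/mL in MEM-E with 10% FBS. Serial compound dilutions, 37 °C, 5% CO2. Viability of mock-infected cells by MTT after 48–96 h; CC50 is the concentration reducing viability by 50%.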

Yellow fever virus = assay: Antiviral activity against Yellow fever virus 17D infected in BHK cells assessed as protection from virus-induced cytopathogenicity after 3 to 4 days by MTT method; assay type: functional, organism-based
Poliovirus 1 = assay: Antiviral activity against Polio virus type1 Sabin strain Chat infected in african green monkey Vero cells after 2 days by plaque reduction assay; assay type: functional, organism-based, Human poliovirus 1 strain Sabin; conditions: Enterovirus C, 48 h
[5] = system: Bovine viral diarrhea virus 1; assay: Antiviral activity against Bovine viral diarrhea virus NADL infected in MDBK cells assessed as protection from virus-induced cytopathogenicity after 3 to 4 days by MTT method; assay type: functional, organism-based, Bovine viral diarrhea virus 1-NADL; conditions: Bovine viral diarrhea virus isolates and strains, MDBK
Summary of the method: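 Cytopathogenicity protection assay. MDBK cells at 3 × 10^4/well, grown overnight to confluence. Infected with BVDV NADL at m.o.i. 0.01 in MEM-E with 0.5% inactivated FBS, 1 mM Na pyruvate and 1% kanamycin. Serial compound dilutions added after 1 h. After 3–4 days at 37 °C, viability read by MTT; EC50 is the concentration giving 50% protection.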

[6] = Cytotoxicity against BHK cells after 48 to 96 hrs by MTT assay; assay type: cell-based, Mesocricetus auratus; conditions: hamster; summary of the method: as §2
Coxsackievirus B2 = assay: Antiviral activity against Human coxsackievirus B2 Ohio-1 infected in african green monkey Vero cells after 3 days by plaque reduction assay; assay type: functional, organism-based, Coxsackievirus B2 (strain Ohio-1); conditions: Enterovirus B, Vero, 72 h
Summary of the method: (§3)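 Plaque reduction assay. Vero 76 cells at 2 × 10^5/well, grown overnight to confluence in D-MEM with 10% FBS. Infected 2 h with 50–100 PFU/well, unadsorbed virus removed. Overlay of D-MEM with 1% inactivated FBS and 0.75% methylcellulose, with or without serial compound dilutions. Incubated at 37 °C for 3 days (HSV-1 KOS, CVB-2 Ohio-1) or 5 days (RSV A2). Fixed and stained with crystal violet in 50% ethanol; plaques counted; EC50 by linear regression.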

[7] = Selectivity index, ratio of CC50 for human MT4 cells to EC50 for Bovine viral diarrhea virus NADL; assay type: toxicity, cell-based; conditions: read-out: Ratio CC50/EC50
[8] = system: Vesicular stomatitis virus; assay: Antiviral activity against VSV Indiana lab infected in african green monkey Vero cells after 2 days by plaque reduction assay; assay type: functional, organism-based
[9] = system: Human immunodeficiency virus 1; assay: Antiviral activity against HIV1 3B infected in human MT4 cells assessed as protection from virus-induced cytopathogenicity after 4 days by MTT method; assay type: functional, organism-based
Summary of the method: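 MT-4 cells, 1 × 10^4/well in RPMI with or without serial compound dilutions, infected with HIV-1 IIIB, 100 CCID50 (m.o.i. 0.01). Protection from virus-induced cytopathogenicity read by MTT.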

[10] = Cytotoxicity against african green monkey Vero cells; assay type: cell-based; conditions: chlorocebus sabaeus
Summary of the method: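 Vero 76 monolayers exposed to serial compound dilutions, run in parallel on the same 24-well plates as the plaque-reduction assays. CC50 is the concentration reducing viability of mock-infected cells by 50%.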

Human alphaherpesvirus 1 = assay: Antiviral activity against HSV1 KOS infected in african green monkey Vero cells after 3 days by plaque reduction assay; assay type: functional, organism-based; conditions: Human alphaherpesvirus 1, KOS, 72 h; summary of the method: as §3
[11] = Selectivity index, ratio of CC50 for MDBK cells to EC50 for Bovine viral diarrhea virus NADL; assay type: toxicity, cell-based; conditions: cattle, read-out: Ratio CC50/EC50
[12] = Selectivity index, ratio of CC50 for african green monkey Vero cells to EC50 for Human coxsackievirus B2 Ohio-1; assay type: toxicity, cell-based; conditions: read-out: Ratio CC50/EC50
[13] = Selectivity index, ratio of CC50 for human MT4 cells to EC50 for Human coxsackievirus B2 Ohio-1; assay type: toxicity, cell-based; conditions: read-out: Ratio CC50/EC50
Vaccinia virus = assay: Antiviral activity against Vaccinia virus Elstree-Lister infected in african green monkey Vero cells after 3 days by plaque reduction assay; assay type: functional, organism-based; conditions: Orthopoxvirus vaccinia; for EC50: 72 h
[14] = system: Respiratory syncytial virus; assay: Antiviral activity against RSV A2 infected in african green monkey Vero cells after 5 days by plaque reduction assay; assay type: functional, organism-based; conditions: for EC50: human respiratory syncytial virus, A2, Vero, 120 h; summary of the method: as §3
[15] = system: Mammalian orthoreovirus 1; assay: Antiviral activity against Reovirus 1 3651 infected in BHK21 cells assessed as protection from virus-induced cytopathogenicity after 3 to 4 days by MTT method; assay type: functional, organism-based; conditions: BHK-21
[16] = Cytotoxicity against human HuH7 cells after 72 hrs; assay type: cell-based, Huh-7
Summary of the method: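 GS4.1 replicon cells treated as in the replicon assay (twofold dilutions up to 75 µM, 72 h). Viability by CellTiter 96 AQueous One Solution; CC50 from % cytotoxicity versus concentration.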

Hepatitis C virus [17] = assay: Antiviral activity against HCV Con1 expressed in human HuH7 cells assessed as NS4A expression after 72 hrs by ELISA-based replicon assay; assay type: functional, organism-based, Hepacivirus hominis; conditions: isolate Con1, Huh-7, 72 h
Summary of the method: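 GS4.1 cells (Huh-7 carrying HCV Con1 subgenomic replicon) at 7.5 × 10^3/well. Ten twofold compound dilutions (top 75 µM), 0.5% DMSO, 72 h at 37 °C; replicon-free Huh-7 as negative control. NS4A measured by ELISA with anti-NS4A mAb A-236, peroxidase secondary and o-phenylenediamine, absorbance 492 nm. EC50 by four-parameter sigmoidal fit.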

Row | SMILES | CC50 at 96 h [1] | CC50 [4] | EC50 (Yellow fever virus) | EC50 (Poliovirus 1) | EC50 [5] | CC50 [6] | EC50 (Coxsackievirus B2) | selectivity ratio [7] | Activity [8] | Activity [9] | CC50 [10] | EC50 (Human alphaherpesvirus 1) | selectivity ratio [11] | selectivity ratio [12] | selectivity ratio [13] | EC50 [14] | also measured
1 | Nc1ccc(-c2nc3cc([N+](=O)[O-])ccc3[nH]2)cc1 | 100 µM | 79 µM | > 100 µM | > 100 µM | 1500 nM | > 100 µM | > 100 µM | 67 | inactive | inactive | > 100 µM | > 100 µM | 53 |  |  |  | IC50 [2]: 18 µM; IC50 (Hepatitis C virus [3]): 33 µM
2 | CCC(=O)Nc1ccc(-c2nc3cc(C(F)(F)F)ccc3[nH]2)cc1 | ≥ 100 µM | > 100 µM | > 100 µM | > 100 µM | > 100000 nM | 100 µM | 4 µM |  | inactive | inactive | > 100 µM | > 100 µM |  | > 25 | ≥ 25 |  | 
3 | CC(=O)Nc1ccc(-c2nc3cc(C(F)(F)F)ccc3n2C)cc1 | 15 µM | 46 µM | > 100 µM | 14 µM | > 46000 nM | > 100 µM | 2.5 µM |  | inactive | inactive | > 100 µM | 49 µM |  | > 40 | 6 |  | Activity (Vaccinia virus): inactive; Activity [14]: inactive; Activity [15]: inactive
4 | CC(=O)Nc1ccc(-c2nc3cc(C(F)(F)F)ccc3[nH]2)cc1 | 19 µM | 50 µM | > 53 µM | 16 µM | 1300 nM | 53 µM | 3 µM | 15 | inactive | inactive | 50 µM | 7 µM | 39 | 17 | 6.3 |  | 
5 | CC(=O)Nc1ccc(-c2nc3cc(Cl)c(Cl)cc3[nH]2)cc1 | > 100 µM | 58 µM | > 100 µM | > 100 µM | 1000 nM | > 100 µM | > 100 µM | > 100 | inactive | inactive | > 100 µM | > 100 µM | 58 |  |  |  | CC50 at 72 h [16]: > 75 µM; IC50 [2]: 3 µM; IC50 (Hepatitis C virus [3]): 5 µM; EC50 (Hepatitis C virus [17]): 32 µM
6 | COc1cc(OC)cc(-c2nc3cc(C(F)(F)F)ccc3[nH]2)c1 | 19 µM | > 100 µM | > 100 µM | > 100 µM | > 100000 nM | > 100 µM | 3 µM |  | inactive | inactive | > 100 µM | > 100 µM |  | > 33 | 6.3 | 10 µM | EC50 (Vaccinia virus): > 100 µM
7 | Nc1ccc(-c2nc3cc(Cl)c(Cl)cc3[nH]2)cc1 | 17 µM | 7.5 µM | > 30 µM | > 100 µM | 1000 nM | 30 µM | 11 µM | 17 | inactive | inactive | ≥ 100 µM | 28 µM | 7.5 |  |  | 10 µM | 
8 | O=C(CN1CCCC1)Nc1ccc(-c2nc3cc(Cl)c(Cl)cc3[nH]2)cc1 | 8 µM | 16 µM | > 64 µM | 25 µM | 2500 nM | 64 µM | 1.5 µM |  | inactive | inactive | > 100 µM | > 100 µM |  | > 67 | 5.3 |  | 
9 | COc1cccc(-c2nc3cc(C(F)(F)F)ccc3[nH]2)c1 | 19 µM | 28 µM | > 90 µM | > 100 µM | > 28000 nM | 90 µM | 4 µM |  | inactive | inactive | > 100 µM | 12 µM |  | > 25 | 4.8 | 7 µM | EC50 (Vaccinia virus): > 100 µM
